# From ChEMBL document CHEMBL1681789, “New bichalcone analogs as NF-κB inhibitors and as cytotoxic agents inducing Fas/CD95-dependent apoptosis” (Bioorg Med Chem, 2011)
# Activity calls are given as the source filed them. No cut-off for these calls is given here.
# Assays:
# KB = experiment: Cytotoxicity against human KB cells after 3 days; assay type: functional; settings: 72 h
# Outline: (§1)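 Seeded at 1500–7500 cells/well; compounds added from DMSO-diluted stock. After 3 days, attached cells were fixed with cold 50% TCA, stained with 0.4% sulforhodamine B and read at 562 nm. EC50 is the concentration reducing growth by 50%, averaged over at least three independent determinations. Cells were grown in RPMI-1640 with […], 0.25% bicarbonate and 10% FBS.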
# A549 = experiment: Cytotoxicity against human A549 cells after 3 days; assay type: functional; settings: A549, 72 h; outline: as §1
# HCT-8 = experiment: Cytotoxicity against human HCT8 cells after 3 days; assay type: functional; settings: HCT-8, 72 h; outline: as §1
# DU-145 = experiment: Cytotoxicity against human DU145 cells after 3 days; assay type: functional; settings: DU-145, 72 h; outline: as §1
# HT-29 [1] = experiment: Cytotoxicity against human HT-29 cells for 24 hrs by MTT assay; assay type: functional, cell-based
# Outline: (§2)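 HT-29 cells in 96-well plates were exposed to 0–50 µM for 24 h, or to 30 µM for 12–72 h. MTT was then added for 4 h at 37 °C in the dark, and formazan was dissolved in DMSO and read at 570 nm. Viability is expressed as % of untreated OD, run in triplicate, mean±SD.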
# HT-29 [2] = experiment: Cytotoxicity against human HT-29 cells at 30 uM by MTT assay; assay type: functional, cell-based; settings: TDE = time-dependent effect; outline: as §2
# HT-29 [3] = experiment: Cytotoxicity against human HT-29 cells assessed as nuclear shrinkage and chromatin condensation at 30 uM for 24 hrs using DAPI staining by fluorescence microscopy relative to untreated cells; assay type: functional, cell-based
# Outline: (§3)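 HT-29 cells, kept in RPMI-1640 with FBS and penicillin/streptomycin, were treated for 24 or 48 h. They were fixed in 4% paraformaldehyde for 30 min and stained with 1 µg/mL DAPI for 30 min in the dark. Nuclear morphology was examined by fluorescence microscopy at ×200.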
# HT-29 [4] = experiment: Cytotoxicity against human HT-29 cells assessed as nuclear shrinkage and chromatin condensation at 50 uM for 24 hrs using DAPI staining by fluorescence microscopy relative to untreated cells; assay type: functional, cell-based; outline: as §3
# HT-29 [5] = experiment: Cytotoxicity against human HT-29 cells assessed as nuclear shrinkage and chromatin condensation at 30 uM for 48 hrs using DAPI staining by fluorescence microscopy relative to untreated cells; assay type: functional, cell-based; outline: as §3
# HT-29 [6] = experiment: Cytotoxicity against human HT-29 cells assessed as nuclear shrinkage and chromatin condensation at 50 uM for 48 hrs using DAPI staining by fluorescence microscopy relative to untreated cells; assay type: functional, cell-based; outline: as §3
# HT-29 [7] = experiment: Induction of apoptosis in human HT-29 cells assessed as DNA fragmentation at 30 uM using TUNEL staining by flow cytometry; assay type: functional, cell-based
# Outline: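 HT-29 cells in 6-well plates were treated with 30 µM for 24 and 48 h and harvested. They were labeled with TdT enzyme at 37 °C for 1 h, then FITC anti-digoxigenin conjugate at 37 °C for 30 min in the dark. TUNEL-positive cells were counted by flow cytometry, in triplicate.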
# HT-29 [8] = experiment: Induction of apoptosis in human HT-29 cells at 30 uM for 24 hrs pretreated with caspase 3 inhibitor […] for 1 hr by MTT assay; assay type: functional, cell-based
# Outline: (§4)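 HT-29 cells were pretreated for 1 h with caspase-3, -8 or -9 inhibitor (dissolved in DMSO, diluted in medium), then given 30 µM for 24 h. Viability was read by MTT at 570 nm, in triplicate.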
# HT-29 [9] = experiment: Induction of apoptosis in human HT-29 cells at 30 uM for 24 hrs pretreated with caspase 9 inhibitor Z-LEHD-FMK for 1 hr by MTT assay; assay type: functional, cell-based; outline: as §4
# HT-29 [10] = experiment: Induction of apoptosis in human HT-29 cells at 30 uM for 24 hrs pretreated with caspase 8 inhibitor Z-IETD-FMK for 1 hr by MTT assay; assay type: functional, cell-based; outline: as §4
# HT-29 [11] = experiment: Induction of apoptosis in human HT-29 cells assessed as increased expression of Fas/CD95 protein by Western blotting; assay type: functional, cell-based
# Outline: (§5)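 Total or cytosolic extracts (30 µg protein) from treated HT-29 cells were run on SDS-PAGE and transferred to PVDF. Blots were probed for 12 h with monoclonal antibodies to the named protein, followed by an HRP secondary, and detected by ECL.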
# HT-29 [12] = experiment: Induction of apoptosis in human HT-29 cells assessed as increased expression of FADD protein by Western blotting; assay type: functional, cell-based; outline: as §5
# HT-29 [13] = experiment: Induction of apoptosis in human HT-29 cells assessed as increased expression of cytosolic cytochrome C protein by Western blotting; assay type: functional, cell-based; outline: as §5
# HT-29 [14] = experiment: Induction of apoptosis in human HT-29 cells assessed as increased expression of Apaf-1 protein by Western blotting; assay type: functional, cell-based; outline: as §5
# HT-29 [15] = experiment: Induction of apoptosis in human HT-29 cells assessed as increased expression of AIF protein by Western blotting; assay type: functional, cell-based; outline: as §5
# HT-29 [16] = experiment: Induction of apoptosis in human HT-29 cells assessed as increased expression of Endo G protein by Western blotting; assay type: functional, cell-based; outline: as §5
# HT-29 [17] = experiment: Induction of apoptosis in human HT-29 cells assessed as increased expression of caspase 3 protein by Western blotting; assay type: functional, cell-based; outline: as §5
# HT-29 [18] = experiment: Induction of apoptosis in human HT-29 cells assessed as increased expression of Bax protein by Western blotting; assay type: functional, cell-based; outline: as §5
# HT-29 [19] = experiment: Induction of apoptosis in human HT-29 cells assessed as increased expression of t-Bid protein by Western blotting; assay type: functional, cell-based; outline: as §5
# HT-29 [20] = experiment: Induction of apoptosis in human HT-29 cells assessed as decreased expression of pro-caspase-8 protein by Western blotting; assay type: functional, cell-based; outline: as §5
# HT-29 [21] = experiment: Induction of apoptosis in human HT-29 cells assessed as decreased expression of pro-caspase-9 protein by Western blotting; assay type: functional, cell-based; outline: as §5
# HT-29 [22] = experiment: Induction of apoptosis in human HT-29 cells assessed as decreased expression of Bcl-2 protein by Western blotting; assay type: functional, cell-based; outline: as §5
# [23] = Inhibition of Nitric oxide synthase activity in mouse BV2 cells assessed as LPS-induced NO production after 24 hrs by Griess reaction; assay type: cell-based; settings: BV-2, 24 h
# Outline: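 Murine BV2 microglia were cultured in DMEM with 5% FBS and given 1–50 µM drug with 0.5 µg/mL LPS. Nitrite accumulated in the medium over 24 h was measured by Griess reagent. IC50 values are means ± SEM from 3–6 experiments on different days using different passages.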
# BV-2 = experiment: Inhibition of NADPH oxidase mediated-ROS production in mouse BV2 cells; assay type: cell-based
# Outline: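 Compounds were incubated with 50 µg microglial cell homogenate for 20 min at 37 °C in the dark. Superoxide production was started with 200 µM NADPH, and chemiluminescence was followed for 30 min; the AUC represents ROS production. DPI served as positive control.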
# HT-29 [24] = experiment: Induction of apoptosis in human HT-29 cells assessed as caspase 3 activation at 30 uM for 24 hrs by MTT assay; assay type: functional, cell-based
# HT-29 [25] = experiment: Induction of apoptosis in human HT-29 cells assessed as caspase 8 activation at 30 uM for 24 hrs by MTT assay; assay type: functional, cell-based
# HT-29 [26] = experiment: Induction of apoptosis in human HT-29 cells assessed as caspase 9 activation at 30 uM for 24 hrs by MTT assay; assay type: functional, cell-based
smiles,measurement,setting,value
COc1cc(C(=O)/C=C/c2cccnc2)cc(CN2CCN(c3ccc(C(C)=O)cc3)CC2)c1O,GI50,KB,13.1 µM
same,GI50,A549,9.77 µM
same,GI50,HCT-8,11.2 µM
same,GI50,DU-145,9.98 µM
same,Activity,HT-29 [1],Dose-dependent effect
same,Activity,HT-29 [2],tde
same,Activity,HT-29 [3],Active
same,Activity,HT-29 [4],Active
same,Activity,HT-29 [5],Active
same,Activity,HT-29 [6],Active
same,Activity,HT-29 [7],Active
same,Activity,HT-29 [8],inactive
same,Activity,HT-29 [9],inactive
same,Activity,HT-29 [10],inactive
same,Activity,HT-29 [11],Active
same,Activity,HT-29 [12],Active
same,Activity,HT-29 [13],Active
same,Activity,HT-29 [14],Active
same,Activity,HT-29 [15],Active
same,Activity,HT-29 [16],Active
same,Activity,HT-29 [17],Active
same,Activity,HT-29 [18],Active
same,Activity,HT-29 [19],Active
same,Activity,HT-29 [20],Active
same,Activity,HT-29 [21],Active
same,Activity,HT-29 [22],Active
same,IC50,[23],3.5 µM
same,inhibition,BV-2,inactive
same,Activity,HT-29 [24],Active
same,Activity,HT-29 [25],Active
same,Activity,HT-29 [26],Active
